Measurements from ChEMBL document CHEMBL4725346, “Syntheses and Evaluation of New Bisacridine Derivatives for Dual Binding of G-Quadruplex and i-Motif in Regulating Oncogene c-myc Expression” (J Med Chem, 2020).
The source made the active and inactive calls. No cut-off for these calls is given here.

What was measured:
SiHa [1] = test: Induction of apoptosis in human SiHa cells assessed as late apoptotic cells at 1.2 uM after 24 hrs by annexin V/FITC-propidium iodide staining-based flow cytometric method ( Rvb = 0.4%); type: functional
[2] = Drug uptake in human SiHa cells; type: ADME, cell-based
Quadruplex DNA [3] = test: Stabilization of 5'-FAM/3'-TAMRA labeled c-myc promoter G-quadruplex DNA FPu22T (unknown origin) assessed as change in melting temperature at 1 uM by FRET assay (reference value: 66.5 degreeC); type: nucleic-acid assay
Outline: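 FRET melting of dual FAM/TAMRA-labelled FPu22T annealed in 10 mM Tris-HCl pH 7.4 with KCl. Final 0.2 µM DNA with or without ligand. Excitation 470 nm, emission 530 nm, read every 1 °C over 37–99 °C on a real-time PCR cycler. ΔTm = Tm(DNA+ligand) − Tm(DNA).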

Quadruplex DNA [4] = test: Binding affinity to c-myc promoter G-quadruplex/i-motif in human SiHa cells assessed as reduction in c-myc expression incubated for 24 hrs by Western blot analysis; type: cell-based
Outline: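 SiHa cells treated 24 h at 0, 0.625, 1.25 and 2.5 μM, then lysed in buffer with 1 mM PMSF. Protein measured by BCA, equal loads run on 8% gel and blotted to PVDF. Probed with anti-c-MYC and anti-β-actin (loading control), HRP anti-rabbit secondary, chemiluminescence read-out.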

[5] = Stabilization of c-myc promoter i-motif DNA Py33 (unknown origin) assessed as effect on melting temperature at 5 uM by CD spectroscopy
Outline: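 CD melting: Py33 at 1 µM in 1× BPES pH 6.4, with or without ligand. Annealed at 95 °C for 5 min, slowly cooled, then heated at 1 °C/min while monitoring 260 nm. Tm obtained by curve fitting.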

CA46 = test: Induction of cell cycle arrest in human CA46 cells assessed as accumulation of cells at G2/M phase at 0.15 to 0.6 uM after 24 hrs by propidium iodide staining based flow cytometry; type: functional; conditions: dose microM 0.15-0.6, time 24.0 hrs
[6] = Toxicity in BALB/c nude mouse xenografted with human SiHa cells assessed as effect on body weight at 15 mg/kg, ip administered once per 2 days for 18 days; type: organism-based; conditions: in vivo, 432 h, time 18 day
Outline: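 SiHa tumour fragments passaged from donor mice implanted in the underarm of female BALB/c nude mice (six per group). Compound given at 15 mg/kg ip once every two days for 18 days, with saline and cisplatin 0.2 mg/kg control groups. Body weight recorded every two days; at day 18 mice were sacrificed and organs weighed.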

SiHa [7] = test: Inhibition of colony formation in human SiHa cells at 0.5 to 2 uM incubated for 9 days by crystal violet staining; type: functional, cell-based; conditions: dose microM 0.5-2, time 9.0 day
Outline: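 SiHa cells seeded at 500/well, pre-cultured 24 h at 37 °C/5% CO₂, then treated 9 days with compound at several concentrations. Cells washed with PBS, fixed 10 min in ice-cold methanol, stained 30 min with 0.5% crystal violet, dried and photographed.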

A549 = test: Antiproliferative activity against human A549 cells after 48 hrs by MTT assay; type: functional, cell-based; conditions: A549, 48 h
Outline: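 Cells seeded at 5.0×10^3 per well, pre-incubated 12 h at 37 °C, 5% CO2, then exposed to compounds for 48 h; DMSO-only control. MTT (2.5 mg/mL) added for 4 h, formazan dissolved in DMSO, absorbance at 570 nm. Each dose tested in triplicate; IC50 from percentage survival relative to negative control.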

SiHa [8] = test: Inhibition of cell invasion in human SiHa cells at 0.5 uM by transwell assay relative to control; type: functional
Outline: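 Transwell assay: SiHa cells incubated 24 h with 0.5 µM compound. Cell […] through the transwell was compared with an untreated control.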

SiHa [9] = test: Induction of apoptosis in human SiHa cells assessed as necrotic cells at 2.4 uM after 24 hrs by annexin V/FITC-propidium iodide staining-based flow cytometric method ( Rvb = 0.1%); type: functional
SiHa [10] = test: Induction of apoptosis in human SiHa cells assessed as early apoptotic cells at 0.6 uM after 24 hrs by annexin V/FITC-propidium iodide staining-based flow cytometric method ( Rvb = 0.3%); type: functional

Drug uptake [2]: Active
ΔTm (Quadruplex DNA [3]): 9.9 °C
Activity [5]: Active
IC50 (A549): 180 nM
Compound: Cc1ccc2nc3ccc(C)cc3c(NCCCNCCNCCCNc3c4cc(C)ccc4nc4ccc(C)cc34)c2c1
Activity (SiHa [1]): 18.7%
Activity (Quadruplex DNA [4]): Dose-dependent effect
Activity (CA46): inactive
Activity [6]: Non-Toxic
inhibition (SiHa [7]): Active
inhibition at 0.5 µM (SiHa [8]): 85%
Activity (SiHa [9]): 5.5%
Activity (SiHa [10]): 18.1%
